Each compound was assayed on Mycobacterium tuberculosis (assay: Antitubercular activity against Mycobacterium tuberculosis H37Rv ATCC 25177after 21 days by BACTEC MGIT 960 method). Conditions: 504 h.
Assay type: functional
Method in brief: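 Compounds dissolved in 100% methanol (10 mg/mL stock), sonicated, filter-sterilised, diluted in sterile water; twofold serial dilutions, working range 8 to 0.125 µg/mL. Strains grown in Middlebrook 7H9 + OADC at 37 °C; inoculum adjusted to McFarland 1, diluted tenfold to 10^5 CFU/mL into MGIT tubes. Drug-free control received a 1:100 inoculum. MIC is the lowest dilution negative when the control turns positive. Triplicate.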

In order of falling MIC:
1. CC(C)=CCC/C(C)=C/CNC(=O)CN1[C@H]2C3C4CC5C6C4C2C6[C@@]1(O)C53 (mixture of isomers)  1 µg/mL
2. CC(C)=CCC/C(C)=C/CNCCN1[C@H]2C3C4CC5C6C4C2C6[C@@]1(O)C53.Cl.Cl (mixture of isomers)  1 µg/mL
3. CC(C)=CCC/C(C)=C/CNCC(=O)N[C@]12O[C@H]3C4C5CC(C6C5C3C61)C42 (mixture of isomers)  1 µg/mL
4. CC(C)=CCC/C(C)=C/CNCCN[C@@H]1C2C3CC4C5C3CC2C5C41.Cl.Cl (mixture of isomers)  1 µg/mL
5. CC(C)=CCC/C(C)=C/CNCCN[C@]12O[C@H]3C4C5CC(C6C5C3C61)C42.Cl.Cl (mixture of isomers)  1 µg/mL
6. CC(C)=CCC/C(C)=C/CNCCNC1C2C3CC4C5CC(C42)C1C53.Cl.Cl (racemic)  0.5 µg/mL
7. CC(C)=CCC/C(C)=C/CNCCN[C@@H]1C2C3CC4C5C3C1C5[C@@H](O)C42.Cl.Cl (mixture of isomers)  0.5 µg/mL
8. CC(C)=CCC/C(C)=C/CNCCNC1C2CC3CC(C2)CC1C3.Cl.Cl (stereo not drawn)  0.5 µg/mL
